For 61 compounds, activation results are on record in PubChem BioAssay AID504383 (The Scripps Research Institute Molecular Screening Center, 2011).

The structures appear in SMILES notation. The whole screen tested about 2,500 compounds, of which about 1,200 (48%) were called active.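 Rule for the calls: active = mean activation above the low control average plus 3 SD, as set in the primary screen (cut at about 12% in these data); inactive = the rest.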 The set was probably picked from earlier hits. The list shows a part of the results.

In this test the target is Troponin I, cardiac muscle (Homo sapiens) + Troponin T, cardiac muscle (Homo sapiens) + Troponin C, slow skeletal and cardiac muscles (Homo sapiens) (UniProt P19429+P45379+P63316). In words: cardiac RTF calcium sensitivity activators, confirmation, biochemical, IANBD-TnC fluorescence, triplicate (AID 504383).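 Note: 0% = DMSO at 0.472 mM calcium and 100% = DMSO at 2.9 mM calcium.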 The following applies: IANBD-labeled cardiac RTF, Ca2+ sensitivity fluorescence; at 7.2 µM; active compounds read high; scaled from EC20 to saturating calcium; tested at EC20 calcium, 0.472 mM. An outline of the steps: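 material = labelled regulated thin filaments | probe or stimulus = Ca2+ 0.472 mM, EC20 level | dosing = single nominal compound dose of 7.2 µM | schedule = 15 min at 25 °C | signal = fluorescence intensity of labelled filaments | evaluation = fluorescence gain scaled between EC20 and EC100 calcium controls | benchmarks = low control EC20 calcium, high control EC100 calcium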
Consider `NC(=O)NC(Cc1ccccc1)C(=O)NCC1(N2CCCCC2)CCCCC1` (stereo unspecified), for which the activation was 9.4% (inactive). With `Cc1ccc(S(=O)(=O)Nc2nc3ccccc3nc2NCc2ccco2)cc1` the figure was 23.7% (active); with `O=c1[nH]c2ccccc2nc1/C=C/c1ccc(F)cc1`, 9.41% (inactive); with `C[C@H]1CN([C@@H](C)CO)C(=O)Cc2cc(NC(=O)CCC(F)(F)F)ccc2O[C@H]1CN(C)S(C)(=O)=O`, 15.4% (active).

With `COC(=O)CCC(=O)OC1(C)C(=O)C2=CN(Cc3ccc(OC)cc3)C(c3ccc(OC)cc3)=CC2=C(Br)C1=O` (stereo unspecified), the activation was 6% (inactive). For `CCc1cccc2cc3c(N)c(C(=O)Nc4ccc(S(=O)(=O)N5CCCC5)cc4)sc3nc12`, the activation is 24.8% (active). With `CCn1cc(Cl)c(C(=O)NNC(=O)CCn2cc([N+](=O)[O-])cn2)n1` the figure was 23.9% (active); with `Clc1ccccc1/C=N/NC1=Nc2cccc3cccc1c23`, 5.59% (inactive); with `C(=N\c1nc2ccccc2n1CCN1CCOCC1)/c1cccs1`, 2.67% (inactive).

Take `Cc1ccc(S(=O)(=O)Nc2ccccc2N(C)S(=O)(=O)c2ccc(C)cc2)cc1`: the activation was 9.04% (inactive). In the case of `COc1ccc(N2C(=O)[C@@H]3[C@H](C2=O)[C@H](C(C)=O)N2c4ccccc4C=C[C@@H]32)cc1`, the activation is 9.39% (inactive). With `Cc1ccc(N2C(=O)C3C(C(=O)c4ccccc4)=NN(c4ccccc4)C3C2=O)cc1` (stereo unspecified) the figure was 29.5% (active). `COC(=O)C1=C(CSc2nc3c(cc2C#N)CN(C)CC3)OC(N)=C(C#N)C1c1ccc(F)cc1` (stereo unspecified): the activation was -0.37% (inactive). In the case of `CCN(CC)C(=O)C1CCC(CNS(=O)(=O)c2cccc3cccnc23)CC1` (stereo unspecified) it was 0.91% (inactive); in that of `COc1ccc(OC)c(NC(=O)NCCc2cccc(Cl)c2)c1`, 5.54% (inactive). In the case of `CC1CCN(c2ccc(NC(=O)c3cccnc3)cc2)CC1` it was 19.8% (active). For the compound `Cc1ccccc1-n1c(SCc2c(C)noc2C)nnc1-c1cccnc1`, the activation was 13.8% (active).

For the compound `CC(=O)c1ccc(S(=O)(=O)Nc2ccc(C(=O)N3CCC3)cc2)cc1`, the activation is 1.58% (inactive). In the case of `Cc1ccc(C)c(NC(=O)CCN2CCOCC2)c1` it was 0.21% (inactive); in that of `Cn1c2c(c(=O)n(C)c1=O)C(C(F)(F)F)(C(F)(F)F)N=C(CCC1CCCCC1)N2`, 9.24% (inactive). With `COc1ccc(-c2c(C#N)c(N)nc3sc(C(=O)c4ccccc4)c(N)c23)cc1`, the activation was -1.46% (inactive). With `COc1ccc(C2C(C#N)=C(N)SC(N)=C2C#N)cc1OC` the figure was 6.65% (inactive); with `Cc1ccccc1Nc1nnc(SCC(=O)c2cc3ccccc3o2)s1`, 6.8% (inactive); with `COc1ncnc2c1N=C1CC(C)(C)CC(N)=C1S2`, 70.2% (active). With `Brc1ccc(-c2cnnc(N3CCCC3)n2)cc1` the figure was 184% (active); with `CC1(C(=O)Nc2nnc(SCc3ccccc3)s2)Cc2ccccc2C(=O)O1` (stereo unspecified), 22.1% (active); with `O=C1/C(=C\c2cc(Cl)c(O)c(Cl)c2)SC(=S)N1Cc1ccccc1`, -1.15% (inactive). With `CCN1CCN(C2=CC3=CC(=C(C#N)C#N)CCC3CC2)CC1` (stereo unspecified) the figure was 0.71% (inactive); with `O=C(CNC(=O)C12CC3CC(CC(C3)C1)C2)OCC(=O)N1CCCCC1`, 11.6% (inactive).

Regarding `O=C(COc1ccccc1)NC(=S)Nc1cccc(NC(=O)c2ccccc2Cl)c1`, the activation is 7.06% (inactive). On to `Cc1[nH]c(=S)c(C#N)c(C)c1CCC#N`, for which the activation was 8.9% (inactive). In the case of `CCC(=Cc1ccccc1OC)c1ccncc1` it was 17.2% (active). With `CC(C)NC(=S)N/N=C/c1sc(N2CCCCC2)nc1-c1cccs1` the figure was 11.2% (inactive). Take `Cc1ccc(C(=O)NNC(=O)CSc2nnc(-c3ccncc3)n2-c2ccc(C)cc2)cc1`: the activation was 7.51% (inactive). In the case of `CC(CC(=O)N1CCc2ccccc21)n1cccn1` (stereo unspecified) it was 5.25% (inactive); in that of `N#C/C(=C/c1ccc(N2CCCCCC2)o1)c1ccc(Cl)cc1`, 38.8% (active); in that of `COc1ccc(/C=C2\Oc3cc(OCC(=O)N4CCC[C@H]4CO)ccc3C2=O)c(OC)c1`, 13.8% (active). Regarding `COc1ccc(NC(C)=O)cc1NC(=O)C1CCCN1C(=O)c1cccs1` (stereo unspecified), the activation is 6.06% (inactive). In the case of `O=C(O)c1ccc(NC(=S)NC(=O)c2ccc(-c3ccccc3)cc2)cc1` it was 78.4% (active); in that of `CC(COC(=O)c1ccccc1)(COC(=O)c1ccccc1)/[N+]([O-])=C/c1ccccc1`, 32% (active); in that of `CC1=CC=CN2CC(O)CN=C12` (stereo unspecified), 25.4% (active). With `CC(=O)Nc1ccc(S(=O)(=O)NCCC(=O)OCC(=O)c2cc(C)ccc2C)cc1` the figure was 10.1% (inactive); with `O=C1NCCN1c1ncc([N+](=O)[O-])s1`, 19.6% (active). In the case of `CC(=O)c1ccc(C(=O)Nc2sc3c(c2C(N)=O)CCN(Cc2ccccc2)C3)cc1` it was 2.38% (inactive).

With `COc1ccc(N(C)S(=O)(=O)c2ccc(Cl)c(C(=O)NCCc3ccc(Cl)cc3)c2)cc1`, the activation was 89% (active). As for `CSc1c(CC(=O)NCCO)n(C)c2ccccc12`, the activation was 23.2% (active). With `Nc1ccc2nc3c(=O)[nH]c(=S)[nH]c3nc2c1` the figure was 28.7% (active); with `CCC/C(C#Cc1ccc(N(C)C)cc1)=C1/c2ccccc2C(=O)N1c1ccccc1`, 94.7% (active); with `COc1cc2c3nnc(-c4ccc(F)cc4)c-3cn(Cc3cccc(F)c3)c2cc1OC`, 446% (active). With `O=c1[nH]c2cc(C(F)(F)F)ccc2n1-c1cc(C(F)(F)F)ccc1O` the figure was 8.69% (inactive). With `CCOc1ccc(-c2nnc(NC(=O)CCCOc3cccc(C)c3)o2)cc1` the figure was 7.1% (inactive); with `CCC1OC23CCCCC2C(C#N)(C(=N)O3)C1(C#N)C#N` (stereo unspecified), 10.4% (inactive); with `O=C(N/N=C/c1cc(Cl)cc(Cl)c1O)c1ccncc1`, 17.9% (active).

For `Cc1ccc(NC(=O)c2cc(C(=O)c3cc(Cl)ccc3O)cn(-c3ccc(C)cc3)c2=O)cc1`, the activation is 15.1% (active). With `NC(=O)NNC1=Nc2cccc3cccc1c23` the figure was 6.47% (inactive); with `COc1ccc(NC(=O)CSc2nncc3ccccc23)cc1`, 1.45% (inactive); with `COC(=O)CSc1nc2c(c(=O)n(C)c(=O)n2C)n1CCCc1ccccc1`, 147% (active).

Consider `COc1ccc(OC)c(/C=c2\sc3nc(-c4cccs4)nn3c2=O)c1`, for which the activation is 9.45% (inactive). In the case of `CC1=C(C(=O)N(C)C)C(c2ccc(C)s2)NC(=S)N1` (stereo unspecified) it was 0.74% (inactive). With `N#C/C(=C\C=C\c1ccccc1)c1nc(-c2ccc3c(c2)OCO3)cs1`, the activation is 7.13% (inactive). With `CCOC(=O)/C(C#N)=N\Nc1cc(Cl)ccc1OC` the figure was 6.36% (inactive).
